From PubChem
APJ agonist: agonists of human APJ apelin receptor; P35414; CHO-K1 APJ PathHunter beta-arrestin, luminescence; 0% DMSO wells, 100% apelin; activation, % at 20 µM; hit rate 0.11% among 330,000;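 active = activation more than six SD over the plate average, tested at 20 µM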;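 note: 0% = DMSO alone and 100% = apelin-13 at 10 nM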
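Test system: CHO-K1 APJ beta-arrestin complementation cell line. Amount: cell density 1000 per well. Controls: DMSO negative, 10 nM Apelin-13 positive. Signal: luminescent beta-gal fragment complementation, chemiluminescent substrate. Read-out basis: agonist-driven arrestin binding to APJ. Timing: compound stimulation 90 min at 25 °C, detection 60 min.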
APJ antagonist: antagonists of human APJ apelin receptor | hit rate 0.32% among 330,000 | inhibition, % at 20 µM | CHO-K1 APJ beta-arrestin complementation, luminescence | P35414;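 active = inhibition above about 40% at 20 µM, limit read from the data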;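 note: cells challenged with 10 nM apelin-13 agonist together with compound; plate controls were apelin-13 plus DMSO wells for no effect and DMSO wells lacking apelin-13 for full effect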
CCR6 antag: CCR6 (human) receptor antagonism | P51684 | CHO-K1 CCR6 PathHunter beta-arrestin, luminescence, CCL20-stimulated | inhibition, % at 20 µM | hit rate 0.49% among 340,000 | AID 493098;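 active = compounds whose inhibition of the agonist-driven luminescence signal at 20 µM reaches about 50%, limit read from the data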;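 note: cells stimulated with CCL20 at 14 nM final; plate controls were DMSO with CCL20 for no effect and DMSO without agonist for full effect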
Target sequence (P51684 whole entry, looked up): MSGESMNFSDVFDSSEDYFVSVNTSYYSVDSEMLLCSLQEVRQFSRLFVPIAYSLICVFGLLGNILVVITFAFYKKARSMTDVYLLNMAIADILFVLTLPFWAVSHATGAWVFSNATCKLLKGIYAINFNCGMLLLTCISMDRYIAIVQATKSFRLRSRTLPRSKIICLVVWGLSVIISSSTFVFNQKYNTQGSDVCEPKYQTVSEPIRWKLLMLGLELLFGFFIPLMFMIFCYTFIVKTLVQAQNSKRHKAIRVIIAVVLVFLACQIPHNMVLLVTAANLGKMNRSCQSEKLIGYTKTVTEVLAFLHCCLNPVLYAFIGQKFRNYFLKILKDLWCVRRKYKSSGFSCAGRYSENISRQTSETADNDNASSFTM
EBI2 antag: blocks human EBI2 receptor beta-arrestin signaling | P32249 | EBI2 beta-arrestin recruitment, luminescence, 7a,25-OHC stimulated | inhibition, % at 5 µM | hit rate 0.81% among 360,000 | AID 651636; in the data active = inhibition above about 38%;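 note: enzyme fragment complementation signal reports receptor beta-arrestin coupling in cells; 0% = agonist plus DMSO wells and 100% = wells without agonist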
CXCR6 block: blocks human CXCR6 beta-arrestin recruitment; O00574; CHO-K1 PathHunter CXCR6 beta-arrestin, luminescence; hit rate 0.36% among 360,000; inhibition, % at 20 µM; in the data active = inhibition above about 34%, passing the limit was not always enough;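 note: antagonist mode with CXCL16 agonist at 10 nM final; 0% = 10 nM CXCL16 with DMSO and 100% = unstimulated wells without agonist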
Target sequence (O00574 whole entry, looked up): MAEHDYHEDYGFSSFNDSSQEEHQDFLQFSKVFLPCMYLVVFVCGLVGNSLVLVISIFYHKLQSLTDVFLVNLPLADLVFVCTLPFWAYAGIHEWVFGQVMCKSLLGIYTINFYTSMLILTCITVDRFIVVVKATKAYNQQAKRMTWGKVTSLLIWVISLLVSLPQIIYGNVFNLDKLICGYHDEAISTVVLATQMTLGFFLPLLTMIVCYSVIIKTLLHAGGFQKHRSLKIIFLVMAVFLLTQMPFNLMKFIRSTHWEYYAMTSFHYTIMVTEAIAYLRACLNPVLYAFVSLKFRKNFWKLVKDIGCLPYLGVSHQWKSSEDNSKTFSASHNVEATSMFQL
CXCR6 confirm: confirmation of human CXCR6 receptor antagonists; shares compounds with CXCR6 block; CHO-K1 CXCR6 PathHunter beta-arrestin, luminescence; inhibition, % at 20 µM; hit rate 65% among 700; AID 602409;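 active = mean inhibition over four retests above 40%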;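 note: receptor stimulated with 10 nM CXCL16 agonist; beta-galactosidase fragment complementation upon beta-arrestin recruitment to receptor; plate controls were CXCL16 plus DMSO for no effect and DMSO without CXCL16 for full effect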
Starred values were filed as active, the others as inactive; . = no result shown. This is a sample that favours compounds with a hit; in the whole collection about 1.5% have one here.

SMILES	APJ agonist	APJ antagonist	CCR6 antag	EBI2 antag	CXCR6 block	CXCR6 confirm
Cc1cccc(C)c1-n1nnnc1C(c1ccnc2ccccc12)N1CCCC1 (configuration not stated)	.	.	.	6.0	7.9	.
O=C(COc1ccc(F)cc1Cl)Nc1nc(-c2ccccn2)cs1	-3.0	7.9	.	-3.9	46.3*	37.8
Cc1nn2c(NCc3ccccn3)cc(C(C)C)nc2c1-c1ccccc1	-3.9	7.2	52.4*	-16.1	48.8*	8.6
CCN(c1ccccc1C(=O)O)S(=O)(=O)c1ccc2[nH]c(=O)[nH]c2c1	0.9	9.3	7.3	-13.4	38.9*	1.1
Nc1cccc2c1C(=O)N(C(=O)/C=C/c1ccc(F)cc1)C2=O	0.4	35.6	60.9*	1.6	48.3*	38.3
CC(OC(=O)c1nc(-c2ccccc2)n(-c2ccccc2)n1)C(=O)Nc1cc(Cl)cc(Cl)c1 (configuration not stated)	-1.2	1.2	8.8	2.9	47.1*	13.4
Cc1cc(C)c2nc(SCC(=O)Nc3ccccc3N3CCOCC3)c(C#N)cc2c1	-1.0	-17.2	0.2	39.5	6.6	.
CCn1c(SCC(=O)NNC(=O)Cc2ccccc2)nnc1-c1ccccc1	-1.8	12.2	-10.6	-3.2	-3.2	.
CCCCC(=O)NC(=S)Nc1ccccc1C(=O)Nc1ccccc1	-4.9	26.6	54.2*	15.0	50.6*	54.5*
O=C(c1cc2ccccn2n1)N1CCN(c2cccc(C(F)(F)F)c2)CC1	-0.3	0.4	-14.6	10.5	6.0	.
CCn1cnc2cc(NCc3ccc(OC)cc3)ccc21	-2.0	-5.3	-12.8	1.4	2.2	.
CCc1ccc(S(=O)(=O)N2CCN(c3ncccn3)CC2)cc1	2.5	2.6	14.7	0.8	2.1	.
Cc1ccc(-c2cc(C(=O)NCCCn3ccnc3)c3ccccc3n2)s1	-1.9	-14.9	4.7	-24.1	71.9*	-9.4
COC(=O)c1ccc(/C=C(\C#N)C(=O)NC(C)c2ccccc2)cc1 (configuration not stated)	9.9	12.0	53.1*	43.3	40.5*	55.1*
Cc1cccc2c1cnn2C(=O)Nc1ccccc1Cl	-1.2	-5.3	-6.9	9.2	-4.9	.
O=c1[nH]c(C2CCN(S(=O)(=O)Cc3ccccc3)CC2)nc2c1nnn2Cc1ccccc1	1.0	4.0	12.3	-11.4	3.6	.
O=C(COC(=O)c1cc([N+](=O)[O-])ccc1N1CCOCC1)Nc1ccccc1OC(F)F	9.4	-58.9	14.7	2.0	-1.2	.
CCOC(=O)c1ccc(NC(=O)c2nc(SC)ncc2Cl)cc1	-4.7	13.5	20.6	-9.8	4.5	.
O=C(Nc1cccc(S(=O)(=O)N2CCCC2)c1)c1cc(-c2ccccn2)nc2ccccc12	0.7	-2.1	19.0	-5.3	0.9	.
O=C(Oc1c(Cl)cc(Cl)c2cccnc12)c1ccco1	-2.1	2.3	.	27.3	44.8*	69.5*
Cc1ccc(OCC(=O)NNC(=O)c2ccccc2OCc2c(C)noc2C)cc1	2.1	-51.6	10.1	6.7	3.4	.
O=C(NCc1ccc(F)cc1)C1CCN(S(=O)(=O)N2CCC3(CC2)OCCO3)CC1	-0.6	-14.3	-12.7	5.6	-7.0	.
O=C(NC(=S)Nc1ccccc1N1CCOCC1)c1ccc(-c2ccccc2F)o1	-7.6	20.3	27.3	29.2	16.9	.
COc1cccc2cc(C(=O)Nc3ccc(F)cc3)c(=Nc3ccc(C(=O)O)cc3)oc12	-1.2	6.9	80.5*	1.4	48.9*	7.7
N=C1SCC(=O)N1c1ncc(Cc2ccc(F)cc2)s1	-5.0	4.4	.	-6.4	50.8*	67.8*
SMILES	APJ agonist	APJ antagonist	CCR6 antag	EBI2 antag	CXCR6 block	CXCR6 confirm
CCN1C(c2ccccc2)=C(c2ccccc2)S/C1=C/C=C1\SC(=S)N(C)C1=O	.	.	-74.3	-4.6	-16.4	.
CS(=O)(=O)c1ccc(S(=O)(=O)N2CCN(C(=O)C(O)c3ccccc3)CC2)cc1 (configuration not stated)	.	.	.	-5.0	.	.
CC1CCC(NC(=O)c2ccc(NC3=NC4CS(=O)(=O)CC4S3)cc2)CC1 (configuration not stated)	1.0	-2.7	-2.2	-5.3	-2.6	.
CC(=O)Nc1ccc2c(c1)Cc1cc(N3C(=O)C=CC3=O)ccc1-2	.	.	115.4*	25.2	98.8*	72.0*
N#C/C(=C/c1ccc(-c2ccc([N+](=O)[O-])cc2)o1)C(=O)Nc1nc(-c2cccs2)cs1	.	.	67.7*	9.1	48.5*	44.2*
Cc1cc(C)cc(N2C(=O)CC(Sc3nnnn3-c3ccccc3)C2=O)c1 (configuration not stated)	-1.2	-17.6	.	0.9	86.8*	74.9*
CC(C)CN1C(=O)C(=Nc2cccnc2)c2ccccc21	-9.7	33.0	37.1	9.2	43.3*	36.9
c1ccc(-c2nc3ccccc3[nH]2)cc1	-0.5	-13.1	9.9	-5.6	-2.5	.
O=C(/C=C/c1cccc(Cl)c1)Nc1ncccn1	-2.5	16.5	-1.7	-4.5	-4.5	.
Cc1ccccc1N=C1C(=O)Nc2ccccc21	.	.	11.6	5.4	15.5	.
COc1ccc(N(CC(=O)NC2CCCC2)S(=O)(=O)c2c(C)[nH]c(=O)[nH]c2=O)cc1	-2.7	-60.8	7.3	-0.9	35.3*	8.0
Cc1ccc(NCC(=O)c2ccc(C)cc2)cc1	-11.2	16.6	82.5*	3.7	44.0*	57.8*
CCOc1ccc2oc(C(=O)N3CCN(c4ccccc4OCC)CC3)c(C)c2c1	-1.9	14.8	6.7	27.1	-7.2	.
COc1ccccc1CN(CC(=O)NCc1ccco1)C(=O)CNS(=O)(=O)c1ccc(C)cc1	0.0	6.7	11.2	-5.1	-4.2	.
O=C(Nc1ccc(Oc2ccccc2)cc1)c1csc([C@@H]2O[C@H](CO)[C@H](O)[C@H](O)[C@H]2O)n1	.	.	.	10.1	47.8*	51.6*
CCCNC(=O)c1nnsc1S(=O)c1ccc(Cl)cc1 (configuration not stated)	-6.0	39.8	96.5*	8.3	86.6*	98.6*
O=C(C1=C(O)C(=O)N(CC2CCCO2)C1c1cccc(Cl)c1)c1ccco1 (configuration not stated)	1.0	-0.1	12.8	-9.1	13.0	.
CC[C@H]1C(Nc2ccccc2)C[C@@H]2CCN3C(=O)CC[C@H]1[C@H]23 (some centres not stated)	.	.	-2.6	-2.0	-4.5	.
O/N=C1/CCCCC1c1ccccn1 (configuration not stated)	6.1	5.8	15.9	-0.4	57.2*	-3.4
CCOc1ccc(NC(=O)CN(C)C(=O)c2ccc(NC3CC3)c([N+](=O)[O-])c2)cc1OCC	5.0	11.7	10.4	0.2	8.3	.
CN(Cc1nccn1C)C(=O)c1ccc(OC2CCN(CCc3ccccc3)CC2)cc1	-1.7	8.0	4.9	-0.1	-0.4	.
CCCc1cc(NCc2ccccn2)n2c(nc3ccccc32)c1C#N	3.5	-19.9	2.1	-37.5	58.8*	-0.6
COc1cc(C(=O)NCC(c2ccco2)N2CCc3ccccc3C2)cc(OC)c1OC (configuration not stated)	-0.3	-50.1	9.2	1.8	44.3*	53.8*
